Measured values: PubChem BioAssay
“And” between values parts separate entries of the source, which are not always exact repeats. Equal values may be shown once. The source made the active and inactive calls.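 How the source made its calls, unless noted: active means viability at or below 30% in both replicate assays; inconclusive means viability at or below 30% in just one of the two assays; inactive means the rest.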

Tests used:
[1] = reducers of endogenous Her2 protein level, primary screen, SKBR3 breast tumor cells, AlphaScreen, ATP viability (AID 461;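 active means Her2 level under about 52% in both replicate screens, with viability over 70% of control, limit read from the data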;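 on Her2 level: lower value means less Her2 protein in the cells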;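 on viability: percent of carrier control wells set as 100% viability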); settings: 18-24 h, measured here: SKBR3 viability, ATP luminescence, at 10 µM
[2] = biological target: Receptor tyrosine-protein kinase erbB-2 (Homo sapiens) (UniProt P04626); experiment: as above; settings: 18-24 h, at 10 µM, stronger effect = lower value
[3] = SK-BR-3 cell growth inhibitors, pilot screen, 24 h, human (AID 572;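 active means viability at or below 10% of carrier control in both of two separate runs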;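 further: compound exposure lasted between 18 and 24 h rather than exactly 24 h; 100% = carrier-treated control wells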); settings: SK-BR-3 viability, CellTiter-Glo luminescence, at 10 µM, stronger effect = lower value
[4] = HUVEC growth inhibition – cell-based, human, primary screen (AID 575); settings: HUVEC proliferation, CellTiter-Glo luminescence, 72 h; at 10 µM; stronger effect = lower value;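 further: 100% = median of untreated cell wells with 0.1% DMSO on each plate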
Outline: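 material = primary HUVEC, no more than 12 passages | input = 1250 cells per well | controls = vehicle and MePR control wells | measured by = CTG luminescence | times = 72 h compound incubation | format = collagen-coated 384-well format | read-out = % viability vs DMSO wells | doses = single 10 µM dose, 0.1% DMSO, from 5x medium stock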

[5] = growth inhibitors of H69AR lung tumor, primary screen, human, duplicate replicates (AID 580;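 active means viability at or under a set limit in both replicates, limit being median viability minus 3 SD, cut at about 48% in these data, passing the limit was not always enough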;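 further: 100% = mean luminescence of untreated wells and 0% = no signal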); settings: H69AR lung tumor cells viability, ATP luminescence, 72 h; at 10 µM; stronger effect = lower value
[6] = reversal of MRP1-mediated doxorubicin resistance, pilot screen, H69AR cells, doxorubicin co-treatment (AID 601;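 active means viability loss from added drug above about 55%, and viability with drug at most 40%, in both replicates, limit read from the data, passing the limit was not always enough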); settings: CellTiter-Glo, 72 h, at 10 µM; for differential viability (reversal): stronger effect = higher value
[7] = 384-well plate pilot, post-Golgi transport modulator project, inhibition of yeast transport mutant growth (AID 636; in the data active means inhibition above about 31%); settings: absorbance 615 nm, about 18 h, stronger effect = higher value
[8] = growth suppression of yeast trafficking mutant, preliminary HTS, modulators of trafficking downstream of Golgi apparatus project, 1536-format plate, OD 615 nm (AID 637; in the data active means inhibition above about 30%); settings: yeast transport mutant growth, absorbance 615 nm, 18 h; stronger effect = higher value
[9] = H69AR cells + 2 uM doxorubicin, measured here: viability with 2 uM doxorubicin, stronger effect = lower value
[10] = H69AR cells, compound alone cytotoxicity

Receptor tyrosine-protein kinase erbB-2 (Homo sapiens), sequence (P04626 whole entry, looked up): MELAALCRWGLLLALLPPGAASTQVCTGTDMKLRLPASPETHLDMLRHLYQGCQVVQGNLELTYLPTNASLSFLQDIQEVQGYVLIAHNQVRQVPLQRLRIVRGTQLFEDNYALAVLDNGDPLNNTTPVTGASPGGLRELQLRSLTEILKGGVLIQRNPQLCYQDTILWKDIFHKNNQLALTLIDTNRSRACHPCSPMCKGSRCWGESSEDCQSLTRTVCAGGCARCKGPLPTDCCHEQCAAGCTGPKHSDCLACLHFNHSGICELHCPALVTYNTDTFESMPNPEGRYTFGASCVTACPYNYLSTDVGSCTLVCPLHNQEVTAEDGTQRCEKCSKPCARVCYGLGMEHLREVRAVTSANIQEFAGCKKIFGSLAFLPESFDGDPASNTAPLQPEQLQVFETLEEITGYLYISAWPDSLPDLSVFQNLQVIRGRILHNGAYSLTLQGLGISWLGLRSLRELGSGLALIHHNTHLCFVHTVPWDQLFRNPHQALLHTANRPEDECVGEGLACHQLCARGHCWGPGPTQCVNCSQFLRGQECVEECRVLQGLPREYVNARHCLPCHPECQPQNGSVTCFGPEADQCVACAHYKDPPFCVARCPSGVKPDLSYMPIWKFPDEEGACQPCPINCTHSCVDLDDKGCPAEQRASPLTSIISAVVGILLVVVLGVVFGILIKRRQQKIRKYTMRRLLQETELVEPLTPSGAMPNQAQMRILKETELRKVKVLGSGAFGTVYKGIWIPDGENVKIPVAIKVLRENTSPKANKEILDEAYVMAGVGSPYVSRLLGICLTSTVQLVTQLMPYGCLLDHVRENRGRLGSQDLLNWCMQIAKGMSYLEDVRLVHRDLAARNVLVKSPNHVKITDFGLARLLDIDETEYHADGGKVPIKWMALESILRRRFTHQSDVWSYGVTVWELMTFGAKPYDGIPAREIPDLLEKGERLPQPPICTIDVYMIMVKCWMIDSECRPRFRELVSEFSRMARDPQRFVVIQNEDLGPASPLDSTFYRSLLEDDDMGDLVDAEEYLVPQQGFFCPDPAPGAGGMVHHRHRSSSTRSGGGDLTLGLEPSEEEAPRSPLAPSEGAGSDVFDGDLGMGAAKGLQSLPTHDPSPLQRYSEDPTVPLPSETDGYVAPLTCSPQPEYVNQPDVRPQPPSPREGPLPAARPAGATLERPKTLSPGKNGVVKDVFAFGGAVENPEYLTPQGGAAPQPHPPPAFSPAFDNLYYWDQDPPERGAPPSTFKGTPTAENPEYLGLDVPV

| SMILES | viability [1] [%] | Her2 level [2] | viability [3] | viability [4] | viability [5] | differential viability (reversal) ([6]; H69AR cells + 2 uM doxorubicin) | viability [6, 9] | viability [6, 10] | inhibition [7] | inhibition [8] |
| --- | --- | --- | --- | --- | --- | --- | --- | --- | --- | --- |
| CCCCC(=O)NCCc1cc2ccc(OC)cc2[nH]c1=O | 91.5 | 85.5% (inactive) | 91.5% (inactive) | 102% (inactive) | 103% (inactive) | 7.54% (inactive) | 95.4% | 103% | -7.95% (inactive) | -3.33% (inactive) |
| C=Cn1nc(C)c2ccccc2c1=O | 112 | 117% (inactive) | 112% (inactive) | 105% (inactive) | 90.1% (inactive) | 4.88% (inactive) | 85.2% | 90.1% | -3.33% (inactive) | -7.83% (inactive) |
| CCN=C1SC(CC(=O)Nc2ccccc2)C(=O)N1CC (stereo not given) | 98.5 | 91.5% (inactive) | 98.5% (inactive) | 122% (inactive) | 105% (inactive) | 10% (inactive) | 94.9% | 105% | -1.92% (inactive) | -1.33% (inactive) |
| CCC(C)Nc1nc2c(c(=O)n(C)c(=O)n2C)n1Cc1ccc(F)cc1 (stereo not given) | 90.5 | 86.5% (inactive) | 90.5% (inactive) | 88.6% (inactive) | 83.3% (inactive) | -14.3% (inactive) | 97.6% | 83.3% | -5.27% (inactive) | 5.08% (inactive) |
| COC(=O)CN(c1ccc(C)c(Cl)c1)S(C)(=O)=O | 108 | 100% (inactive) | 108% (inactive) | 99.5% (inactive) | 101% (inactive) | 10.7% (inactive) | 90.5% | 101% | -2.27% (inactive) | -0.81% (inactive) |
| NC(=O)COC(=O)c1ccc(S(=O)(=O)N2CCCCCC2)cc1 | 93 | 104% (inactive) | 93% (inactive) | 92.8% (inactive) | 88% (inactive) | -2.85% (inactive) | 90.9% | 88% | -2.82% (inactive) | -7.67% (inactive) |
| CCC1(C)Cc2c(C#N)c(N)n(-c3ccccc3)c(=O)c2CO1 (stereo not given) | 100 | 106% (inactive) | 100% (inactive) | 104% (inactive) | 109% (inactive) | 19.4% (inactive) | 89.7% | 109% | -0.13% (inactive) | -3.64% (inactive) |
| Cn1c2c(c(=O)n(C)c1=O)C(c1cccc(Br)c1)C1C(=O)c3ccccc3C1=N2 (stereo not given) | 103 | 97.5% (inactive) | 103% (inactive) | 72.5% (inactive) | 40.6% (active) | 5.16% (inactive) | 35.4% | 40.6% | 0.27% (inactive) | 1.43% (inactive) |
| CS(=O)(=O)N1CCN(c2ccccc2NC(=O)c2ccc(-c3ccc(Cl)cc3Cl)o2)CC1 | 78.5 | 96.5% (inactive) | 78.5% (inactive) | 76.7% (inactive) | 86.4% (inactive) | 10.2% (inactive) | 76.2% | 86.4% | -2.93% (inactive) | -3.49% (inactive) |
| Cc1nn(C)c(C)c1S(=O)(=O)N1CCCC(C(=O)N2CCN(c3ccc(Cl)cc3)CC2)C1 (stereo not given) | 102 | 70% (inactive) | 102% (inactive) | 87.7% (inactive) | 88.3% (inactive) | 19.3% (inactive) | 69% | 88.3% | -2.43% (inactive) | 3.49% (inactive) |
| COc1ccc(NC(=O)C(C)NS(=O)(=O)c2ccccc2)cc1Cl (stereo not given) | 92 | 99% (inactive) | 92% (inactive) | 98.4% (inactive) | 97.7% (inactive) | 6.73% (inactive) | 91% | 97.7% | -3.87% (inactive) | -6.19% (inactive) |
| C=CCn1c(SCC(=O)Nc2ccccc2OC)nnc1-c1ccco1 | 95 | 89.5% (inactive) | 95% (inactive) | 95.2% (inactive) | 67.7% (inactive) | -16.8% (inactive) | 84.5% | 67.7% | -4.67% (inactive) | 2.9% (inactive) |
| CCOC(=O)C1=C(C)N=C2SCCC(=O)N2C1c1cc(Br)ccc1OC (stereo not given) | 94.5 | 91% (inactive) | 94.5% (inactive) | 107% (inactive) | 92% (inactive) | 1.69% (inactive) | 90.3% | 92% | -7.67% (inactive) | 0% (inactive) |
| C(=C\c1ccccc1)/CN1CCN(Cc2ccc3c(c2)OCCO3)CC1 | 85 | 91.5% (inactive) | 85% (inactive) | 105% (inactive) | 93% (inactive) | 4.42% (inactive) | 88.6% | 93% | -3.77% (inactive) | 1.15% (inactive) |
| c1cncc(-c2nnc(SCCSc3nnc(-c4cccnc4)o3)o2)c1 | 99.5 | 93% (inactive) | 99.5% (inactive) | 98.7% (inactive) | 91.9% (inactive) | 0.085% (inactive) | 91.8% | 91.9% | -5.68% (inactive) | -2.17% (inactive) |
| CCOc1ccc(NC(=O)CN(C)CC(=O)NC2CCCc3ccccc32)cc1OCC (stereo not given) | 83 | 88.5% (inactive) | 83% (inactive) | 100% (inactive) | 89.9% (inactive) | -7.38% (inactive) | 97.3% | 89.9% | -0.38% (inactive) | 0.33% (inactive) |

| SMILES | viability [1] [%] | Her2 level [2] | viability [3] | viability [4] | viability [5] | differential viability (reversal) ([6]; H69AR cells + 2 uM doxorubicin) | viability [6, 9] | viability [6, 10] | inhibition [7] | inhibition [8] |
| --- | --- | --- | --- | --- | --- | --- | --- | --- | --- | --- |
| CCC1(CC)NC(=O)NC1=O | 110 | 90% (inactive) | 110% (inactive) | 85% (inactive) | 105% (inactive) | 14.9% (inactive) | 90.1% | 105% | -4.74% (inactive) | 3.11% (inactive) |
| COC(=O)C1=C(C)OC(N)=C(C#N)C1c1c(C)nn(-c2ccccc2)c1Cl (stereo not given) | 89 | 118% (inactive) | 89% (inactive) | 70.7% (inactive) | 79.7% (inactive) | -6.99% (inactive) | 86.7% | 79.7% | -0.27% (inactive) | 16.6% (inactive) |
| Cc1nnc(SCC(=O)N2CC(=O)Nc3ccccc32)n1-c1ccccc1 | 93 | 90% (inactive) | 93% (inactive) | 102% (inactive) | 97% (inactive) | 2.75% (inactive) | 94.3% | 97% | -4.53% (inactive) | 4.84% (inactive) |
| C[C@]12CCC(=O)C=C1CC[C@@H]1[C@@H]2[C@@H](O)C[C@@]2(C)[C@H]1CC[C@]2(O)C(=O)COC(=O)CCC(=O)O | 95 | 120% (inactive) | 95% (inactive) and 100% (inactive) | 81.3% (inactive) and 75% (inactive) | 111% (inactive) and 103% (inactive) | 9.53% (inactive) and -0.58% (inactive) | 101% and 103% | 111% and 103% | -3.38% (inactive) | 6.33% (inactive) |
| O=C(C1CCC(N2C(=O)C3CC=CCC3C2=O)CC1)N1CCCCC1 (stereo not given) | 75.5 | 113% (inactive) | 75.5% (inactive) | 96.3% (inactive) | 91.8% (inactive) | 8.11% (inactive) | 83.7% | 91.8% | 0.64% (inactive) | -5.83% (inactive) |
| CCC(C)(C)NC(=O)C(OC(=O)c1ccco1)c1ccccc1OC (stereo not given) | 99 | 93% (inactive) | 99% (inactive) | 91.4% (inactive) | 106% (inactive) | 18.8% (inactive) | 87.2% | 106% | -3.65% (inactive) | -5% (inactive) |
| Cc1nnc(N2C(=O)c3oc4ccccc4c(=O)c3C2c2ccco2)s1 (stereo not given) | 93 | 99.5% (inactive) | 93% (inactive) | 115% (inactive) | 95.2% (inactive) | 9.59% (inactive) | 85.6% | 95.2% | -1.54% (inactive) | 0.83% (inactive) |
| COc1ccccc1N1CCN(C(=O)C(Cc2ccccc2)NC(=O)C2CCCCC2)CC1 (stereo not given) | 73.5 | 85.5% (inactive) | 73.5% (inactive) | 74.8% (inactive) | 90.6% (inactive) | 3.88% (inactive) | 86.7% | 90.6% | -5.84% (inactive) | -2.62% (inactive) |
| CCOCCCNC(=O)CC1Oc2ccc(C)cc2NC1=O (stereo not given) | 109 | 100% (inactive) | 109% (inactive) | 86.8% (inactive) | 94.7% (inactive) | -3.06% (inactive) | 97.7% | 94.7% | -1.6% (inactive) | 5.08% (inactive) |
| FC(F)(F)c1cccc(N2CCN(Cc3cccnc3)CC2)c1 | 90.5 | 99.5% (inactive) | 90.5% (inactive) | 101% (inactive) | 110% (inactive) | 25.3% (inactive) | 84.9% | 110% | -0.4% (inactive) | -1.61% (inactive) |
| CCOC(=O)c1oc2cccc(OC(C)=O)c2c1C | 106 | 82% (inactive) | 106% (inactive) | 89.9% (inactive) | 85.6% (inactive) | -0.89% (inactive) | 86.5% | 85.6% | -5.6% (inactive) | 3.11% (inactive) |
| Cc1csc2nc(CNC(=O)c3ccco3)cn12 | 86 | 102% (inactive) | 86% (inactive) | 95.6% (inactive) | 112% (inactive) | 13.9% (inactive) | 98.5% | 112% | -1.2% (inactive) | -4.35% (inactive) |
| Cc1ccc(CS(=O)(=O)CCC(=O)NCC2CCCO2)cc1 (stereo not given) | 96.5 | 106% (inactive) | 96.5% (inactive) | 116% (inactive) | 93.3% (inactive) | 2.6% (inactive) | 90.7% | 93.3% | -7.03% (inactive) | 7.5% (inactive) |
| CC(C)Cn1c(=O)c(C(=O)Nc2ccccc2S(N)(=O)=O)c(O)c2ccccc21 | 118 | 91.5% (inactive) | 118% (inactive) | 62.9% (inactive) | 16.1% (active) | -11.4% (inactive) | 27.5% | 16.1% | 10.3% (inactive) | 8.67% (inactive) |
| COc1ccc(-n2nnnc2-c2cccc(OC)c2)cc1 | 102 | 87.5% (inactive) | 102% (inactive) | 45.3% (inactive) | 34.5% (active) | -26.5% (inactive) | 61.1% | 34.5% | -5.95% (inactive) | -1% (inactive) |
